Data on 14 compounds can be found in ChEMBL document CHEMBL1275290, “4-Aminoquinoline derived antimalarials: synthesis, antiplasmodial activity and heme polymerization inhibition studies” (Eur J Med Chem, 2010).

pIC50: −log10 of the molar value.

The nature of assay [1]: Inhibition of beta-hematin polymerization by UV spectrophotometry based BHIA assay relative to untreated hemin control. The class given is functional. A digest of the protocol: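 IC50 expressed as millimolar equivalents of compound relative to hemin needed to block beta-hematin formation by 50%. Triplicate readings converted to percent inhibition versus drug-free hemozoin control; IC50 from sigmoidal dose-response non-linear regression. Means ± SD from at least three experiments in duplicate.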

Assay [2] can be described thus: Binding affinity to hematin measured as association constant for 1:1 (hematin-compound) complex formation at pH 7.5. The method in brief: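 Spectrophotometric titration of hematin with compound in 40% aqueous DMSO, 20 mM HEPES, pH 7.5, 25 °C; hematin held in monomeric state. Association constant for 1:1 compound:hematin complex; means ± SD from at least three experiments in duplicate.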

The test system of assay [3] is Plasmodium falciparum. The experiment in a line: Antimalarial activity against chloroquine-sensitive Plasmodium falciparum D6 after 72 hrs by SYBR Green I fluorescence based method. The class given is functional, organism-based. The note with it: D6, 72 h. The method in brief:
(§1)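 Asynchronous continuous P. falciparum cultures diluted with uninfected erythrocytes in RPMI-1640 + 0.5% Albumax II to 0.2% parasitemia, 2% hematocrit. Compounds from 10 mM DMSO stock diluted in medium (0.1 nM–100 range). 72 h incubation under standard culture conditions; SYBR Green I fluorescence read (ex 497/em 520 nm). Triplicate experiments; IC50 from variable-slope sigmoidal dose–response fits.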

Assay [4] relates to Plasmodium falciparum. Kind of assay: Resistance index, ratio of IC50 for chloroquine-resistant Plasmodium falciparum Dd2 to IC50 for chloroquine-sensitive Plasmodium falciparum D6. The class given is functional. A digest of the protocol: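 Ratio of Dd2 IC50 to D6 IC50, each from the 72 h SYBR Green I growth assay (0.2% parasitemia, 2% hematocrit, RPMI-1640 + 0.5% Albumax II), triplicate, IC50 from variable-slope sigmoidal fits.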

Assay [5] has as its system Plasmodium falciparum. Kind of assay: Antimalarial activity against chloroquine-resistant Plasmodium falciparum Dd2 after 72 hrs by SYBR Green I fluorescence based method. The class given is functional, organism-based. The note with it: Dd2, 72 h. A digest of the protocol: as §1

As usually defined, the pIC50 is −log10 of the IC50, conventionally taken in molar units. `S=C(NCCCNc1ccnc2cc(Cl)ccc12)NCCCNc1ccnc2cc(Cl)ccc12` registered an IC50 in assay [1] of 0.27 mMequiv. The log Ks in assay [2] came out at 5.38. Also, the pIC50 is 6.89 in assay [3] and 6.55 in assay [5]. In assay [4], the “Ratio IC50” value stood at 2.18.
`S=C(NCCCNc1ccnc2cc(Cl)ccc12)Nc1ccc(Cl)cc1` registered an IC50 in assay [1] of 0.48 mMequiv. Also, in assay [2], the log Ks stood at 4.23. In assay [3], this compound had a pIC50 of 6.63.
The compound `CCN(CC)C(=S)NCCCNc1ccnc2cc(Cl)ccc12` gave an IC50 in assay [1] of 0.15 mMequiv. Besides, the log Ks in assay [2] came to 5.34. Also, the pIC50 in assay [3] is 6.99; in assay [5] it was 6.90. Besides, the “Ratio IC50” value in assay [4] was 1.21.
For `S=C(NCCCNc1ccnc2cc(Cl)ccc12)N1CCOCC1`, in that order: 0.34 mMequiv, 4.94, 6.74, 6.25 and 3.08.
For `CN1CCN(C(=S)NCCCNc2ccnc3cc(Cl)ccc23)CC1`, in that order: 0.35 mMequiv, 4.98, 7.23, 7.16 and 1.16.
For `CNC(=S)NCCCNc1ccnc2cc(Cl)ccc12`, in that order: 0.66 mMequiv, 4.57, 6.75, 6.67 and 1.2.
For `S=C(NCCCNc1ccnc2cc(Cl)ccc12)N1CCCCC1`, the IC50 in assay [1] is given as 0.29 mMequiv. For the same compound, the log Ks in assay [2] was determined as 5.24. Further, the negative logarithm of the IC50 (pIC50) in assay [3] and in assay [5] was 6.98 each time. Besides, in assay [4], the “Ratio IC50” value is recorded as 0.99.
Compound `CN(C)C(=S)NCCCNc1ccnc2cc(Cl)ccc12` returned an IC50 in assay [1] of 0.55 mMequiv. The same compound yielded a log Ks in assay [2] of 4.87. This compound had a pIC50 in assay [3] of 6.86.
In assay [1], `CCN(CC)CCCC(C)Nc1ccnc2cc(Cl)ccc12` (configuration not stated) [CHLOROQUINE] returned an IC50 of 0.17 mMequiv.
As to `S=C(NCCCNc1ccnc2cc(Cl)ccc12)N1CCNCC1`, the IC50 in assay [1] is 0.69 mMequiv. Also, the log Ks in assay [2] was 4.46. The pIC50 was 6.48 in assay [3] and 6.11 in assay [5]. For the same compound, in assay [4], the “Ratio IC50” value was 2.33.
With `S=C(NCCCNc1ccnc2cc(Cl)ccc12)N1CCN(c2ccccc2)CC1`, in assay [1], the IC50 was determined as 0.17 mMequiv. This compound also returned a log Ks in assay [2] of 5.37. Moreover, the results for the pIC50 in assay [3] and in assay [5] were 7.54 and 7.30, respectively. In assay [4], the “Ratio IC50” value was found to be 1.76.
Take `CC(C)N(C(=S)NCCCNc1ccnc2cc(Cl)ccc12)C(C)C`: the IC50 in assay [1] was found to be 0.33 mMequiv. In assay [2], the log Ks turned out to be 4.95. The pIC50 is 6.79 in assay [3] and 6.70 in assay [5]. The “Ratio IC50” value in assay [4] was determined as 1.25.
The like results for `S=C(NCCCNc1ccnc2cc(Cl)ccc12)N1CCCC1` were, in that order, 0.35 mMequiv, 4.98, 6.89, 6.85 and 1.11.
In assay [1], `S=C(NCCCNc1ccnc2cc(Cl)ccc12)NC1CC1` showed an IC50 of 0.11 mMequiv. In assay [2], the log Ks is 5.67. Also, the pIC50 in assay [3] is 7.62; in assay [5], 7.85. For the same compound, the “Ratio IC50” value in assay [4] is given as 0.59.
